# Activity calls are given as the source filed them. The rule behind the calls is not given here.
# Experiments:
# [1] = test system: Colletotrichum gloeosporioides; assay: Antifungal activity against Colletotrichum gloeosporioides assessed as as appearance of diffuse zone of inhibition at 2 mM in 2 uL solution by direct bio-autography assay; type: functional, organism-based
# Colletotrichum acutatum = assay: Antifungal activity against Colletotrichum acutatum assessed as appearance of diffuse zone of inhibition at 2 mM in 2 uL solution by direct bio-autography assay; type: functional, organism-based
# [2] = test system: Colletotrichum gloeosporioides; assay: Antifungal activity against Colletotrichum gloeosporioides assessed as as appearance of diffuse zone of inhibition at 2 mM in 2 uL solution by direct bio-autography assay1; type: functional, organism-based
# Anopheles stephensi = assay: Feeding deterrent activity against Anopheles stephensi assessed as proportion of mosquitoes not biting at 25 nmol/cm2 cloth relative to untreated control; type: functional
# Method in brief: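 Klun and Debboun in vitro module assay with mated nulliparous An. stephensi females (Delhi strain, 5-15 d old), given water only for 24 h before testing. Compounds were applied in ethanol to organdy cloth at 25 nmol/cm2 against an ethanol-treated control cloth. Conditions were 24-26 °C and 24-51% RH, 1300-1600 h, with 100 females (20 replicates). The proportion not biting was scored.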
# Aedes aegypti = assay: Feeding deterrent activity against Aedes aegypti liverpool assessed as proportion of mosquitoes not biting at 25 nmol/cm2 cloth relative to untreated control; type: functional
# Method in brief: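 In vitro Klun and Debboun module assay with mated nulliparous Ae. aegypti females (red eye Liverpool strain, 5-15 d old), denied water for 24 h before testing. Treatments in ethanol were applied to organdy cloth at 25 nmol/cm2, with an ethanol-treated cloth as control. Testing ran at 24-26 °C and 24-51% RH, 1300-1600 h, using 85 females (17 replicates). Read-out was the proportion not biting.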
Structure (SMILES),growth inhibition (GI) [1],growth inhibition (GI) (Colletotrichum acutatum),growth inhibition (GI) [2],Ratio (Anopheles stephensi),Ratio (Aedes aegypti)
CO/C=C(/C(=O)OC)c1ccccc1Oc1cc(Oc2ccccc2C#N)ncn1,Active,Active,–,–,–
Cc1cc(C2CC2)nc(Nc2ccccc2)n1,Active,Active,Active,–,–
CCCCNC(=O)n1c(NC(=O)OC)nc2ccccc21,Active,Active,–,–,–
CCC/C=C1\OC(=O)C2=C1CCC=C2 [LIGUSTILIDE],–,–,–,0.66,0.79
CCN(CC)C(=O)c1cccc(C)c1 [DIETHYLTOLUAMIDE],–,–,–,0.51,0.67
CC1=CCC[C@@H]2[C@@](C)(CC=O)[C@H](C)CC[C@@]12C [CALLICARPENAL],–,–,–,0.72,0.91
